Measurements: ChEMBL document CHEMBL4842372, “Discovery of ARD-2585 as an Exceptionally Potent and Orally Active PROTAC Degrader of Androgen Receptor for the Treatment of Advanced Prostate Cancer” (J Med Chem, 2021)
The source made the active and inactive calls. The rule behind the calls is not given here.

Columns and labels:
VCaP [1] = assay: Growth inhibition of human VCaP cells assessed as cell viability by WST-8 assay; type: functional, cell-based
VCaP [2] = assay: Antitumor activity against human VCaP cells xenografted in CB17:SCID mouse assessed as reduction in AR protein level in tumor at 20 mg/kg, po measured for 6 to 24 hrs by Western blot analysis; type: functional, organism-based; details: time 6-24 hrs
How it was run: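 VCaP xenografts in male CB17 SCID mice grown to about 200 mm3; single oral gavage dose of 20 mg/kg in 100% PEG200; tumors collected at 6 and 24 h, RIPA lysates blotted for AR with GAPDH as loading control, band intensity normalised to loading control.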

[3] = Drug distribution in plasma of CB17:SCID mouse xenografted with human VCaP cells at 20 mg/kg, po measured at 6 hrs by LCMS analysis; type: ADME, organism-based
How it was run: (§1)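 Tumor-bearing male CB17 SCID mice (VCaP xenografts) given one 20 mg/kg oral dose in 100% PEG200, three mice per time point; plasma, tumor, liver, kidney, prostate and heart taken at 1, 6 and 24 h; tissues homogenised in water/acetonitrile, protein precipitated with cold acetonitrile, drug quantified by LC–MS/MS; ratios are tissue over plasma level.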

[4] = Drug distribution in plasma of CB17:SCID mouse xenografted with human VCaP cells at 20 mg/kg, po measured at 24 hrs by LCMS analysis; type: ADME, organism-based; how it was run: as §1
[5] = Drug distribution in prostate gland of CB17:SCID mouse xenografted with human VCaP cells at 20 mg/kg, po measured at 6 hrs by LCMS analysis; type: ADME, organism-based; details: read-out: Drug uptake; how it was run: as §1
[6] = Drug distribution in prostate gland of CB17:SCID mouse xenografted with human VCaP cells at 20 mg/kg, po measured at 24 hrs by LCMS analysis; type: ADME, organism-based; details: read-out: Drug uptake; how it was run: as §1
VCaP [7] = assay: Antitumor activity against human VCaP cells xenografted in CB17:SCID mouse assessed as reduction in AR protein level in tumor at 10 mg/kg, po for 3 days measured at 6 hrs by Western blot analysis; type: functional; details: 72 h, time 3 day
How it was run: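 Male CB17 SCID mice bearing subcutaneous VCaP tumors (5 × 10^6 cells in Matrigel); dosed by oral gavage in 100% PEG200 at 10 mg/kg daily for 3 days; tumors harvested 3, 6 and 24 h post-dose, lysed in RIPA, Western blot for AR with GAPDH loading control, bands quantified by densitometry relative to loading control.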

[8] = Drug distribution in CB17:SCID mouse xenografted with human VCaP cells assessed as kidney to plasma ratio at 20 mg/kg, po measured at 1 hrs by LCMS analysis; type: ADME, organism-based; how it was run: as §1
[9] = Drug distribution in prostate gland of CB17:SCID mouse xenografted with human VCaP cells at 20 mg/kg, po measured at 1 hrs by LCMS analysis; type: ADME, organism-based; details: read-out: Drug uptake; how it was run: as §1
[10] = Drug distribution in CB17:SCID mouse xenografted with human VCaP cells assessed as tumor to plasma ratio at 20 mg/kg, po measured at 6 hrs by LCMS analysis; type: ADME, organism-based; how it was run: as §1
[11] = Drug distribution in liver of CB17:SCID mouse xenografted with human VCaP cells at 20 mg/kg, po measured at 6 hrs by LCMS analysis; type: ADME, organism-based; details: read-out: Drug uptake; how it was run: as §1
[12] = Drug distribution in CB17:SCID mouse xenografted with human VCaP cells assessed as liver to plasma ratio at 20 mg/kg, po measured at 6 hrs by LCMS analysis; type: ADME, organism-based; how it was run: as §1
[13] = Drug distribution in kidney of CB17:SCID mouse xenografted with human VCaP cells at 20 mg/kg, po measured at 24 hrs by LCMS analysis; type: ADME, organism-based; details: read-out: Drug uptake; how it was run: as §1
[14] = Drug distribution in CB17:SCID mouse xenografted with human VCaP cells assessed as kidney to plasma ratio at 20 mg/kg, po measured at 24 hrs by LCMS analysis; type: ADME, organism-based; how it was run: as §1
[15] = Drug distribution in heart of CB17:SCID mouse xenografted with human VCaP cells at 20 mg/kg, po measured at 24 hrs by LCMS analysis; type: ADME, organism-based; details: read-out: Drug uptake; how it was run: as §1
[16] = Drug distribution in CB17:SCID mouse xenografted with human VCaP cells assessed as heart to plasma ratio at 20 mg/kg, po measured at 24 hrs by LCMS analysis; type: ADME, organism-based; how it was run: as §1
VCaP [17] = assay: Antitumor activity against human VCaP cells xenografted in CB17:SCID mouse assessed as tumor growth inhibition at 40 mg/kg, po treated for 37 days relative to control; type: functional; details: 888 h, time 37 day, read-out: TGI
[18] = molecular target: T1, Protein cereblon/Androgen receptor (Homo sapiens, UniProt P10275+Q96SW2); assay: Protac activity at CRBN/AR in human VCaP cells assessed as reduction in AR protein level at 0.1 nM after 24 hrs by Western blot analysis relative to control; type: cell-based
How it was run: (§2)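 Western blot of AR after 24 h exposure to a concentration series in ATCC-derived cells, all with 10% FBS at 37 °C and 5% CO2: LNCaP and 22Rv1 in RPMI1640, VCaP in DMEM with Glutamax, MDA-PCa-2b in F-12K. Lysis in RIPA with protease and phosphatase inhibitors, then 4–12% SDS-PAGE and PVDF transfer. Band minus background is normalised to GAPDH.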

[19] = system: Protein cereblon/Androgen receptor (Homo sapiens), P10275+Q96SW2 [T878A]; assay: Protac activity at CRBN/AR T878A mutant in human LNCaP cells assessed as reduction in AR protein level at 0.3 nM after 24 hrs by Western blot analysis relative to control; type: cell-based; how it was run: as §2
[20] = molecular target: T1, Protein cereblon/Androgen receptor; assay: Protac activity at CRBN/AR in human MDA-PCa-2b cells assessed as reduction in AR protein level at 1 nM after 24 hrs by Western blot analysis relative to control; type: cell-based; how it was run: as §2
[21] = molecular target: T1, Protein cereblon/Androgen receptor; assay: Protac activity at CRBN/AR in human VCaP cells assessed as maximal AR degradation at 0.1 nM after 24 hrs by Western blot analysis relative to control; type: cell-based; how it was run: as §2
[22] = molecular target: T1, Protein cereblon/Androgen receptor; assay: Protac activity at CRBN/AR in human MDA-PCa-2b cells assessed as maximal AR degradation at 1 nM after 24 hrs by Western blot analysis relative to control; type: cell-based; how it was run: as §2
LNCaP = assay: Potency index, ratio of ARV-110 IC50 to compound IC50 for reduction in AR degradation human LNCaP cells after 24 hrs by Western blot analysis; type: functional
[23] = molecular target: Protein cereblon/Androgen receptor (Homo sapiens, UniProt P10275+Q96SW2, T878A); details: lncap
[24] = system: Protein cereblon/Androgen receptor (Homo sapiens), P10275+Q96SW2 [T878A]; assay: Protac activity at CRBN/AR T878A mutant in human LNCaP cells assessed as reduction in AR protein level at 100 nM after 3 hrs in presence of thalidomide by Western blot analysis
[25] = molecular target: T1, Protein cereblon/Androgen receptor; assay: Protac activity at CRBN/AR in human VCaP cells assessed as reduction in AR protein level at 100 nM after 3 hrs in presence of N-((1r,4r)-4-((3-chloro-4-cyanophenyl)(methyl)amino)cyclohexyl)-4-(4-methylpiperazin-1-yl)benzamide by Western blot analysis

T1 sequence (P10275 whole entry, looked up): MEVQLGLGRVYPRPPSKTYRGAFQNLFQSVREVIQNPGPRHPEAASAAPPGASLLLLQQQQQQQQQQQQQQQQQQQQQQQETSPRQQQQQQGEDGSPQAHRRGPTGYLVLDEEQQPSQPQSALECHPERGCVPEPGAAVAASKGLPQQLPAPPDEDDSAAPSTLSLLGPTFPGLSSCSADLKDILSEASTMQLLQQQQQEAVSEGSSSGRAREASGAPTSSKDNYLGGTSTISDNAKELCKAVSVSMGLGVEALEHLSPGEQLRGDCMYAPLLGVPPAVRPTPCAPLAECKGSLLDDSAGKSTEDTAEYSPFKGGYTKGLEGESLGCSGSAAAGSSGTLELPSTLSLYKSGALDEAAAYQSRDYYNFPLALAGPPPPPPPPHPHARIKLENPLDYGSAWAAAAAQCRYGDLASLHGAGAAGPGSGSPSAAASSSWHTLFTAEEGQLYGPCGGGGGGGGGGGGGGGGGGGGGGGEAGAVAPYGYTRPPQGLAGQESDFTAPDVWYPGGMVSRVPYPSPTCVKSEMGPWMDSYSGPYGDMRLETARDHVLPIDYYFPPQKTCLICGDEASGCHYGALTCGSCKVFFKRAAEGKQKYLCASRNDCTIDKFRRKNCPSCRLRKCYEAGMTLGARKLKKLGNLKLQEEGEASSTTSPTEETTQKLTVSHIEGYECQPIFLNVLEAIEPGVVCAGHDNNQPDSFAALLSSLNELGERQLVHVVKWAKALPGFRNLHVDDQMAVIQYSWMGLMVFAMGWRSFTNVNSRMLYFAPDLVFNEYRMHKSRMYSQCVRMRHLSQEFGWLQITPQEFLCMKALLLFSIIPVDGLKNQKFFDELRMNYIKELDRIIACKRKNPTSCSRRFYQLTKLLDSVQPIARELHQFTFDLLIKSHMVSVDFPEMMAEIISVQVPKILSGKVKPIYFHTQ
T1 sequence (Q96SW2 whole entry, looked up): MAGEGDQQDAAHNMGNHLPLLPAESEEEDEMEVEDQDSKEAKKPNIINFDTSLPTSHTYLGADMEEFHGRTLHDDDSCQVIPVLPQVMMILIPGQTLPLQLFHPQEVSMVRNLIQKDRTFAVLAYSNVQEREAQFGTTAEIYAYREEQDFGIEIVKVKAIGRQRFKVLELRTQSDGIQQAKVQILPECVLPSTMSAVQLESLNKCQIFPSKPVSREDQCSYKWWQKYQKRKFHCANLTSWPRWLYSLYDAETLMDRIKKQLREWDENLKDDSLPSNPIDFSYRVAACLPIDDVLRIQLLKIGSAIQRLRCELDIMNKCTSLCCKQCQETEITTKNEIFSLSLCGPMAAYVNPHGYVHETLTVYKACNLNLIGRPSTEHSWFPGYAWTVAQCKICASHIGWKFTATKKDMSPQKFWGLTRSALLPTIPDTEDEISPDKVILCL
Chain of Protein cereblon/Androgen receptor (Homo sapiens, UniProt P10275+Q96SW2, T878A) (P10275 whole entry T878A, stated change not applied): as the sequence (P10275 whole entry, looked up) above, with T878A counted along it
Chain of Protein cereblon/Androgen receptor (Homo sapiens, UniProt P10275+Q96SW2, T878A) (Q96SW2 whole entry, stated change not applied): as the sequence (Q96SW2 whole entry, looked up) above

CN(c1ccc(C#N)c(Cl)c1)[C@H]1CC[C@H](NC(=O)c2ccc(N3CCN(C4CN(c5ccc6c(c5)C(=O)N(C5CCC(=O)NC5=O)C6=O)C4)CC3)cc2)CC1 (stereo partly specified)
IC50 (VCaP [1]): 1500 pM | inhibition (VCaP [2]): Active | concentration at 6 h [3]: 87 ng/mL | concentration at 24 h [4]: 102 ng/mL | concentration at 6 h [5]: 76 ng/g | concentration at 24 h [6]: 107 ng/g | inhibition in vivo at 10 mg/kg (VCaP [7]): 60% | Kp at 1 h [8]: 6.2 | concentration at 1 h [9]: 25 ng/g | Kp at 6 h [10]: 1.5 | concentration at 6 h [11]: 3510 ng/g | Kp at 6 h [12]: 26.2 | concentration at 24 h [13]: 366 ng/g | Kp at 24 h [14]: 1.7 | concentration at 24 h [15]: 683 ng/g | Kp at 24 h [16]: 3.2 | inhibition in vivo at 40 mg/kg (VCaP [17]): 65.9% | inhibition [18]: > 80% | inhibition [19]: > 80% | inhibition [20]: > 80% | Emax [21]: > 95% | Emax [22]: > 95% | Ratio (LNCaP): 10 | DC50 [23]: 100 pM | Activity [24]: inactive | Activity [25]: inactive
